According to ChEMBL document CHEMBL1150856, “Trypanocidal withanolides and withanolide glycosides from Dunalia brachyacantha” (2001):
Active and inactive are the calls of the source. The calls are words filed in the database; no cut-off is given here.

Columns and labels:
[1] = tested on: Leishmania amazonensis; assay: Antiparasitic activity against Leishmania amazonensis IFLA/BR/67/PH8 at 0.1 ug/mL after 72 hrs; format: functional
How it was run: (§1)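 Promastigotes at 50 000 parasites/mL, 27 °C, 72 h, with compound at final 50, 25, 10, 1 and 0.1 μg/mL. Compound dissolved in medium plus DMSO (final DMSO under 0.1%) and filter-sterilised (0.22 μm). Triplicate wells. Activity was judged by inverted phase-contrast microscopy of a culture drop against untreated and pentamidine controls.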

[2] = tested on: Leishmania amazonensis; assay: Antiparasitic activity against Leishmania amazonensis IFLA/BR/67/PH8 at 25 ug/mL after 72 hrs; format: functional, organism-based; how it was run: as §1
[3] = tested on: Leishmania donovani; assay: Antiparasitic activity against Leishmania donovani MHOM/IN/83/HS70 at 50 ug/mL after 72 hrs; format: functional, organism-based; how it was run: as §1
[4] = tested on: Leishmania donovani; assay: Antiparasitic activity against Leishmania donovani MHOM/IN/83/HS70 at 10 ug/mL after 72 hrs; format: functional; how it was run: as §1
[5] = tested on: Bacillus subtilis; assay: Antibacterial activity against Bacillus subtilis ATCC 6633 at 0.0312 mg/mL after 18 hrs; format: functional, organism-based
[6] = tested on: Staphylococcus aureus; assay: Antibacterial activity against Staphylococcus aureus ATCC 25923/6538 at 0.0312 mg/mL after 18 hrs; format: functional, organism-based
[7] = tested on: Leishmania braziliensis; assay: Antiparasitic activity against Leishmania braziliensis MHOM/BR/75/M2903 at 10 ug/mL after 72 hrs; format: functional; how it was run: as §1
[8] = tested on: Leishmania braziliensis; assay: Antiparasitic activity against Leishmania braziliensis MHOM/BR/75/M2903 at 25 ug/mL after 72 hrs; format: functional, organism-based; how it was run: as §1
[9] = tested on: Shigella flexneri; assay: Antibacterial activity against Shigella flexneri […] at 0.0312 mg/mL after 18 hrs; format: functional, organism-based
[10] = tested on: Trypanosoma cruzi; assay: Antiparasitic activity against Trypanosoma cruzi Tulahuen epimastigotes at 1 ug/mL after 48 hrs; format: functional
How it was run: (§2)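 Epimastigotes in LIT medium with 10% fetal calf serum, inoculum 10⁶ cells/mL, 28 °C. Samples were dissolved in DMSO and medium to final 50, 20, 10, 1 and 0.1 μg/mL (final DMSO under 0.5%). Triplicate. After 48 h, parasites were counted by haemocytometer and compared with untreated and pentamidine controls.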

[11] = tested on: Leishmania braziliensis; assay: Antiparasitic activity against Leishmania braziliensis MHOM/BR/75/M2903 at 50 ug/mL after 72 hrs; format: functional, organism-based; how it was run: as §1
[12] = tested on: Leishmania donovani; assay: Antiparasitic activity against Leishmania donovani MHOM/IN/83/HS70 at 25 ug/mL after 72 hrs; format: functional, organism-based; how it was run: as §1
[13] = tested on: Trypanosoma cruzi; assay: Antiparasitic activity against Trypanosoma cruzi Tulahuen epimastigotes at 50 ug/mL after 48 hrs; format: functional; how it was run: as §2
[14] = tested on: Leishmania amazonensis; assay: Antiparasitic activity against Leishmania amazonensis IFLA/BR/67/PH8 at 10 ug/mL after 72 hrs; format: functional; how it was run: as §1
[15] = tested on: Shigella flexneri; assay: Antibacterial activity against Shigella flexneri […] at 0.0625 mg/mL after 18 hrs; format: functional, organism-based
[16] = tested on: Leishmania donovani; assay: Antiparasitic activity against Leishmania donovani MHOM/IN/83/HS70 at 0.1 ug/mL after 72 hrs; format: functional; how it was run: as §1
[17] = tested on: Leishmania braziliensis; assay: Antiparasitic activity against Leishmania braziliensis MHOM/BR/75/M2903 at 1 ug/mL after 72 hrs; format: functional; how it was run: as §1
[18] = tested on: Leishmania amazonensis; assay: Antiparasitic activity against Leishmania amazonensis IFLA/BR/67/PH8 at 1 ug/mL after 72 hrs; format: functional; how it was run: as §1
[19] = tested on: Leishmania braziliensis; assay: Antiparasitic activity against Leishmania braziliensis MHOM/BR/75/M2903 at 0.1 ug/mL after 72 hrs; format: functional; how it was run: as §1
[20] = tested on: Trypanosoma cruzi; assay: Antiparasitic activity against Trypanosoma cruzi Tulahuen epimastigotes at 0.1 ug/mL after 48 hrs; format: functional; how it was run: as §2
[21] = tested on: Escherichia coli; assay: Antibacterial activity against Escherichia coli ATCC 8739 at 0.0312 mg/mL after 18 hrs; format: functional, organism-based
[22] = tested on: Trypanosoma cruzi; assay: Antiparasitic activity against Trypanosoma cruzi Tulahuen epimastigotes at 25 ug/mL after 48 hrs; format: functional
[23] = tested on: Leishmania donovani; assay: Antiparasitic activity against Leishmania donovani MHOM/IN/83/HS70 at 1 ug/mL after 72 hrs; format: functional; how it was run: as §1
[24] = tested on: Staphylococcus aureus; assay: Antibacterial activity against Staphylococcus aureus ATCC 25923/6538 at 0.0625 mg/mL after 18 hrs; format: functional, organism-based
[25] = tested on: Leishmania amazonensis; assay: Antiparasitic activity against Leishmania amazonensis IFLA/BR/67/PH8 at 50 ug/mL after 72 hrs; format: functional, organism-based; how it was run: as §1
[26] = tested on: Trypanosoma cruzi; assay: Antiparasitic activity against Trypanosoma cruzi Tulahuen epimastigotes at 10 ug/mL after 48 hrs; format: functional; how it was run: as §2

CC(=O)OC[C@]12CC[C@H]3[C@@H](CC=C4[C@@H](O)C=CC(=O)[C@@]43C)[C@@H]1CC[C@@H]2[C@@](C)(O)[C@H]1CC(C)=C(C)C(=O)O1
Activity [1]: 0%
Activity [2]: Active
Activity [3]: Active
Activity [4]: Active
Activity [5]: inactive
Activity [6]: inactive
Activity [7]: Active
Activity [8]: Active
Activity [9]: inactive
Activity [10]: 0%
Activity [11]: Active
Activity [12]: Active
Activity [13]: Active
Activity [14]: Active
Activity [15]: inactive
Activity [16]: 0%
Activity [17]: 50%
Activity [18]: 75%
Activity [19]: 0%
Activity [20]: 0%
Activity [21]: inactive
Activity [22]: Active
Activity [23]: 75%
Activity [24]: inactive
Activity [25]: Active
Activity [26]: 75%

N=C(N)c1ccc(OCCCCCOc2ccc(C(=N)N)cc2)cc1
Activity [4]: Active
Activity [7]: Active
Activity [14]: Active
Activity [26]: Active

CC(=O)OC[C@]12CC[C@H]3[C@@H](C[C@H]4O[C@]45[C@@H](O)C=CC(=O)[C@]35C)[C@@H]1CC[C@@H]2[C@@](C)(O)[C@H]1CC(C)=C(C)C(=O)O1
Activity [2]: Active
Activity [3]: Active
Activity [4]: 75%
Activity [7]: 50%
Activity [8]: Active
Activity [11]: Active
Activity [12]: Active
Activity [13]: 50%
Activity [14]: 75%
Activity [22]: 0%
Activity [25]: Active
Activity [26]: 0%
